Measurements gathered from unrelated publications.
Each line is one published result; the experiments were not run side by side.
Read-out: enzyme activity
Action: inhibitor
BMP2K: BMP-2-inducible protein kinase (BMP2K, Homo sapiens, UniProt Q9NSY1)
murC: UDP-N-acetylmuramate--L-alanine ligase (murC, Escherichia coli K-12, UniProt P17952)
ACVR2B: Activin receptor type-2B (ACVR2B, Homo sapiens, UniProt Q13705)
COQ8B: Atypical kinase COQ8B, mitochondrial (COQ8B, Homo sapiens, UniProt Q96D53)

| target | test | conditions | remaining activity [%] | SMILES |
| --- | --- | --- | --- | --- |
| BMP2K | radiometric | 1 µM | 101 | Cc1nn(CC(F)(F)F)cc1Nc1nccc(NCCCNC(=O)C2CCC2)n1 |
| murC | absorbance | 50 µM | 55 | O=[N+]([O-])c1ccccc1S(=O)(=O)Oc1ccccc1C=NNS(=O)(=O)c1ccc2ccccc2c1 |
| BMP2K | radiometric | 1 µM | 86 | Cc1nn(CC(F)(F)F)cc1Nc1nccc(NCc2ccc(S(N)(=O)=O)cc2)n1 |
| ACVR2B | radiometric | 1 µM | 88 | CC(C)(C)c1nc2c(s1)c1nc(N)ncc1c1ccc(NS(=O)(=O)c3c(F)cccc3F)c(F)c12 |
| COQ8B |  | 20 µM | 24 | Nc1ncnc2occ(-c3ccc(NC(=O)Nc4cc(C(F)(F)F)ccc4F)cc3)c12 |
| BMP2K | radiometric | 1 µM | 3 | O=C(NCCCNc1nc(Nc2cccc(CN3CCOCC3)c2)ncc1C1CC1)C1CCC1 |
| Rho-associated protein kinase 2 (ROCK2, Homo sapiens, UniProt O75116) |  | 50 nM | 38 | CCCOc1ccc(OC)c(F)c1C(=O)c1ccc(C(=O)N[C@@H]2CNC[C@H]2NC(=O)c2ccc3[nH]ncc3c2)cc1 |
| murC | absorbance | 100 µM | 75 | O=[N+]([O-])c1ccc(S(=O)(=O)Oc2ccccc2C=NNS(=O)(=O)c2ccc3ccccc3c2)cc1 |
| BMP2K | radiometric | 1 µM | 68 | NS(=O)(=O)c1ccc(CNc2nc(Nc3cccc(CN4CCOCC4)c3)ncc2C2CC2)cc1 |
| ACVR2B | radiometric | 1 µM | 46 | CC(C)(C)c1nc(-c2cccc(NS(=O)(=O)c3c(F)cccc3F)c2F)c(-c2ccnc(N)n2)s1 |
| murC | absorbance | 50 µM | 65 | O=[N+]([O-])c1cccc(S(=O)(=O)Oc2ccccc2C=NNS(=O)(=O)c2ccc3ccccc3c2)c1 |
| MAPK/MAK/MRK overlapping kinase (MOK, Homo sapiens, UniProt Q9UQ07) |  | 1 µM | 102 | COc1cc(Cl)c(C(=O)N[C@@H](CN[C@H]2CC[C@@H](N)CC2)Cc2ccc(C#N)cc2)cc1-c1ccc(CN[C@H](C)c2ccc(C)cc2)o1 |
| murC | absorbance | 100 µM | 72 | O=C(Nc1ccc(C=NNS(=O)(=O)c2ccc3ccccc3c2)cc1)c1cc([N+](=O)[O-])cc([N+](=O)[O-])c1 |
| COQ8B |  | 23.5 nM | 89 | Cc1ccc(C(=O)Nc2ccc(CN3CCN(C)CC3)c(C(F)(F)F)c2)cc1C#Cc1cnc2cccnn12 |
| BMP2K | radiometric | 1 µM | 104 | Cc1nn(CC(F)(F)F)cc1Nc1nccc(NCCc2cnc[nH]2)n1 |
| murC | absorbance | 50 µM | 58 | O=[N+]([O-])c1cccc(COc2cccc(C=NNS(=O)(=O)c3ccc4ccccc4c3)c2)c1 |
| BMP2K | radiometric | 1 µM | 1 | Brc1cnc(Nc2cccc(CN3CCOCC3)c2)nc1NCCc1c[nH]cn1 |
| murC | absorbance | 100 µM | 51 | O=C(Nc1ccccc1C=NNS(=O)(=O)c1ccc2ccccc2c1)c1cc([N+](=O)[O-])cc([N+](=O)[O-])c1 |
